ChEMBL document CHEMBL3774312, “5-Substituted 3-isopropyl-7-[4-(2-pyridyl)benzyl]amino-1(2)H-pyrazolo[4,3-d]pyrimidines with anti-proliferative activity as potent and selective inhibitors of cyclin-dependent kinases” (Eur J Med Chem, 2016)
Activity calls are given as the source filed them. The calls are words filed in the database; no cut-off is given here.

Columns and labels:
[1] = biological target: Cyclin-dependent kinase 7 (Homo sapiens, UniProt P50613); test: Inhibition of CDK7 (unknown origin)
Chain of Cyclin-dependent kinase 7 (P50613 whole entry): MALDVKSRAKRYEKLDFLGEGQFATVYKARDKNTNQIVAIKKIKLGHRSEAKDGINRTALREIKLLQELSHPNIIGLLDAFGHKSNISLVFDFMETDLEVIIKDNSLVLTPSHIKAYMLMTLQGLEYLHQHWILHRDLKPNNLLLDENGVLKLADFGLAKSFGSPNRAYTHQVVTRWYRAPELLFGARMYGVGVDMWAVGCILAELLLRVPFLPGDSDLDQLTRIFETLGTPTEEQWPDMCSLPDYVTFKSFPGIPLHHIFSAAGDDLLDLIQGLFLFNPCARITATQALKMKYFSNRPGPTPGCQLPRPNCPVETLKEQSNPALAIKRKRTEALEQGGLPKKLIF

[2] = biological target: Serine/threonine-protein kinase PLK1 (Homo sapiens) (UniProt P53350); test: Inhibition of recombinant PLK1 (unknown origin) assessed as residual activity at 1 uM relative to control
[3] = biological target: Serine/threonine-protein kinase Chk2 (Homo sapiens) (UniProt O96017); test: Inhibition of recombinant CHK2 (unknown origin) assessed as residual activity at 1 uM relative to control
[4] = biological target: Protein kinase C alpha type (Homo sapiens) (UniProt P17252); test: Inhibition of recombinant PKCalpha (unknown origin) assessed as residual activity at 1 uM relative to control
[5] = biological target: Myosin light chain kinase, smooth muscle (Homo sapiens) (UniProt Q15746); test: Inhibition of recombinant smMLCK (unknown origin) assessed as residual activity at 1 uM relative to control
MCF7 [6] = test: Cell cycle arrest in BrdU pulse-labelled human MCF7 cells assessed as accumulation at late S phase at 8 to 250 nM after 24 hrs by propidium iodide staining based flow cytometry; type: functional
[7] = biological target: Homeodomain-interacting protein kinase 2 (Homo sapiens) (UniProt Q9H2X6); test: Inhibition of recombinant HIPK2 (unknown origin) assessed as residual activity at 1 uM relative to control
[8] = biological target: Serine/threonine-protein kinase TBK1 (Homo sapiens) (UniProt Q9UHD2); test: Inhibition of recombinant TBK1 (unknown origin) assessed as residual activity at 1 uM relative to control
[9] = biological target: Ribosomal protein S6 kinase alpha-5 (Homo sapiens) (UniProt O75582); test: Inhibition of recombinant MSK1 (unknown origin) assessed as residual activity at 1 uM relative to control
[10] = biological target: Aurora kinase B (Homo sapiens) (UniProt Q96GD4); test: Inhibition of recombinant Aurora B (unknown origin) assessed as residual activity at 1 uM relative to control
Chain of Aurora kinase B (Homo sapiens) (Q96GD4 whole entry): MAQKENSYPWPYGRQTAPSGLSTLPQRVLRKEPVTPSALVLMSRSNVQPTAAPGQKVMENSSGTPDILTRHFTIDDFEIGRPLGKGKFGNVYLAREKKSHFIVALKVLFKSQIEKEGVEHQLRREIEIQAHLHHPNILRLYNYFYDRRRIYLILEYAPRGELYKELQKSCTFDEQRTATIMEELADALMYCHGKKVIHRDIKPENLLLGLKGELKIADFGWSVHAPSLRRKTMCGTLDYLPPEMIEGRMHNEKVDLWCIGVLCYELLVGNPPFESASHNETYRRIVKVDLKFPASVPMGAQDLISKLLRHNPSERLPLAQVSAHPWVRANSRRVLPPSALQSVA

MCF7 [11] = test: Cell cycle arrest in BrdU pulse-labelled human MCF7 cells assessed as accumulation at late G2/M phase at 8 to 250 nM after 24 hrs by propidium iodide staining based flow cytometry; type: functional
[12] = biological target: Mitogen-activated protein kinase 14 (Homo sapiens) (UniProt Q16539); test: Inhibition of recombinant p38alpha MAP kinase (unknown origin) assessed as residual activity at 1 uM relative to control
G-361 = test: Induction of apoptosis in human G361 cells assessed as caspase7 activation using Ac-DEVD-AMC as substrate at IC50 preincubated for 24 hrs followed by substrate addition measured after 3 hrs by fluorescence assay; type: functional, cell-based
HCT-116 [13] = test: Induction of apoptosis in human HCT116 cells assessed as caspase7 activation using Ac-DEVD-AMC as substrate preincubated for 24 hrs followed by substrate addition measured after 3 hrs by fluorescence assay; type: functional, cell-based
[14] = biological target: Dual specificity tyrosine-phosphorylation-regulated kinase 1A (Homo sapiens) (UniProt Q13627); test: Inhibition of recombinant DYRK1A (unknown origin) assessed as residual activity at 1 uM relative to control
[15] = biological target: Serine/threonine-protein kinase Nek6 (Homo sapiens) (UniProt Q9HC98); test: Inhibition of recombinant NEK6 (unknown origin) assessed as residual activity at 1 uM relative to control
Chain of Serine/threonine-protein kinase Nek6 (Homo sapiens) (Q9HC98 whole entry): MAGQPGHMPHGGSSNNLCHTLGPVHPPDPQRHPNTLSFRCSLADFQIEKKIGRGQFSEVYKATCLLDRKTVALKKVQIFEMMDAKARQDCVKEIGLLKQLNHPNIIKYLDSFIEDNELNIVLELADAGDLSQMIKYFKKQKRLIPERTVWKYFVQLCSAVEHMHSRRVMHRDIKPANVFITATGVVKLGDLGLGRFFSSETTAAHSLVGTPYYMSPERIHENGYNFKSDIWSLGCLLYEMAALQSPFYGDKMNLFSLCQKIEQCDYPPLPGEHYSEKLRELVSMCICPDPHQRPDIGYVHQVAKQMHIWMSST

HCT-116 [16] = test: Induction of apoptosis in human HCT116 cells assessed as decrease in MCL-1 expression incubated for 24 hrs by immunoblotting analysis; type: functional, cell-based
In short: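 HCT-116 cells were treated with different doses for 24 h and harvested into Laemmli buffer. Proteins were separated by SDS-PAGE and blotted to nitrocellulose. Membranes were probed overnight with primary antibodies (anti-PARP F-2, anti-Mcl-1 S-19, anti-p53 DO-1), then with peroxidase secondaries. Bands were detected by ECL with a CCD camera, with tubulin as loading control.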

[17] = biological target: Vascular endothelial growth factor receptor (Homo sapiens) (UniProt P17948+P35916+P35968); test: Inhibition of recombinant VEGFR (unknown origin) assessed as residual activity at 1 uM relative to control; type: protein assay
[18] = Cell cycle arrest in BrdU pulse-labelled human HCT116 cells assessed as accumulation at late S phase at 125 to 500 nM after 24 hrs by propidium iodide staining based flow cytometry; type: functional; details: HCT-116
[19] = biological target: Insulin-like growth factor 1 receptor (Homo sapiens) (UniProt P08069); test: Inhibition of recombinant IGF1R (unknown origin) assessed as residual activity at 1 uM relative to control
[20] = biological target: Tyrosine-protein kinase SYK (Homo sapiens) (UniProt P43405); test: Inhibition of recombinant SYK (unknown origin) assessed as residual activity at 1 uM relative to control
[21] = biological target: Serine/threonine-protein kinase Sgk1 (Homo sapiens) (UniProt O00141); test: Inhibition of recombinant SGK1 (unknown origin) assessed as residual activity at 1 uM relative to control
Chain of Serine/threonine-protein kinase Sgk1 (Homo sapiens) (O00141 whole entry): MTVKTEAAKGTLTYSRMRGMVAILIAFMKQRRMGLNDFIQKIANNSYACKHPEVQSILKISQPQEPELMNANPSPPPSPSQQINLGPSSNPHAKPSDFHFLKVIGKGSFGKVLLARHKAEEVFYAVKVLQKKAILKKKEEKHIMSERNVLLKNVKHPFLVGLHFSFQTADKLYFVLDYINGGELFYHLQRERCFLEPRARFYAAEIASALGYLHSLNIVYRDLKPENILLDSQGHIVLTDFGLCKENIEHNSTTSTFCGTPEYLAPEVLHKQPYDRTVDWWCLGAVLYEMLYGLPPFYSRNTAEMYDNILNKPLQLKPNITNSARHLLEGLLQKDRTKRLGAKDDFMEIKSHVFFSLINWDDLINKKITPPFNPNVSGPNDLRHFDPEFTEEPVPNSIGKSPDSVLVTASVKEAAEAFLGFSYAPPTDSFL

[22] = Cell cycle arrest in BrdU pulse-labelled human HCT116 cells assessed as accumulation at subG1 phase at 125 to 500 nM after 24 hrs by propidium iodide staining based flow cytometry; type: functional; details: HCT-116
[23] = biological target: Cyclin-dependent kinase 2 (Homo sapiens) (UniProt P24941); test: Inhibition of CDK2 in human G361 cells assessed as reduction in phosphorylation of RNA polymerase 2 at C-terminus at 0.1 to 1 uM incubated for 24 hrs by immunoblotting analysis; type: cell-based; details: G-361
In short: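 Treated G361 cells were lysed in Laemmli buffer, run on SDS-PAGE and blotted to nitrocellulose. Blots were probed overnight with antibodies to RNA polymerase II phosphorylated at S5 and S2, and to total RNA polymerase II (ARNA-3). Peroxidase secondaries were then applied and signal was detected by ECL with a CCD camera.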

[24] = biological target: Casein kinase II (Homo sapiens) (UniProt P67870+P68400+P19784); test: Inhibition of recombinant CK2 (unknown origin) assessed as residual activity at 1 uM relative to control; type: protein-complex assay
[25] = biological target: SRSF protein kinase 1 (Homo sapiens) (UniProt Q96SB4); test: Inhibition of recombinant SRPK1 (unknown origin) assessed as residual activity at 1 uM relative to control
[26] = biological target: Serine/threonine-protein kinase D1 (Homo sapiens) (UniProt Q15139); test: Inhibition of recombinant PKD1 (unknown origin) assessed as residual activity at 1 uM relative to control
Chain of Serine/threonine-protein kinase D1 (Homo sapiens) (Q15139 whole entry): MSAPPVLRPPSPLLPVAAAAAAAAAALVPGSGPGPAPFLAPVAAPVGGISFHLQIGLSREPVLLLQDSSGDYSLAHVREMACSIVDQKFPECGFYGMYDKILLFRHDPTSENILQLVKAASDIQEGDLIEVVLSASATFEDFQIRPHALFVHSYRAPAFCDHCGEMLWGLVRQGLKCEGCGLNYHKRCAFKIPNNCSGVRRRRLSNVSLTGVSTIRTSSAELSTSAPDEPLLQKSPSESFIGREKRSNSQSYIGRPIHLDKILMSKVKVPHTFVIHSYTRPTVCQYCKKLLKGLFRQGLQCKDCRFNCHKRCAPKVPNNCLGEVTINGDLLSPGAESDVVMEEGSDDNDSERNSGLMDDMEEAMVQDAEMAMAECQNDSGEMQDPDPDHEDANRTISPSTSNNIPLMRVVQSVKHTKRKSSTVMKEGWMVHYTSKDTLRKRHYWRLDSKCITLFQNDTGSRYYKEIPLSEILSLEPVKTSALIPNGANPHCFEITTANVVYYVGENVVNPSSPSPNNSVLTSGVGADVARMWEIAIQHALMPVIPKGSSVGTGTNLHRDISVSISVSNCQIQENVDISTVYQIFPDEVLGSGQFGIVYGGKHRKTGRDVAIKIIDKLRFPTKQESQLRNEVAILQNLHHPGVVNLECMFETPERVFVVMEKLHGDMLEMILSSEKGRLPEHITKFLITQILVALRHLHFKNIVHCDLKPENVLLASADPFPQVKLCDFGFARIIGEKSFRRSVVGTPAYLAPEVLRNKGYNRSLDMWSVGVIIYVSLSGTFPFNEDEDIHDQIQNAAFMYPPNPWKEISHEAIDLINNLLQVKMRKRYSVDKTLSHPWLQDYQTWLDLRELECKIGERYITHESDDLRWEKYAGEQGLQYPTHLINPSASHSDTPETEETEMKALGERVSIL

[27] = biological target: Glycogen synthase kinase-3 beta (Homo sapiens) (UniProt P49841); test: Inhibition of recombinant GSK3beta (unknown origin) assessed as residual activity at 1 uM relative to control
Chain of Glycogen synthase kinase-3 beta (Homo sapiens) (P49841 whole entry, looked up): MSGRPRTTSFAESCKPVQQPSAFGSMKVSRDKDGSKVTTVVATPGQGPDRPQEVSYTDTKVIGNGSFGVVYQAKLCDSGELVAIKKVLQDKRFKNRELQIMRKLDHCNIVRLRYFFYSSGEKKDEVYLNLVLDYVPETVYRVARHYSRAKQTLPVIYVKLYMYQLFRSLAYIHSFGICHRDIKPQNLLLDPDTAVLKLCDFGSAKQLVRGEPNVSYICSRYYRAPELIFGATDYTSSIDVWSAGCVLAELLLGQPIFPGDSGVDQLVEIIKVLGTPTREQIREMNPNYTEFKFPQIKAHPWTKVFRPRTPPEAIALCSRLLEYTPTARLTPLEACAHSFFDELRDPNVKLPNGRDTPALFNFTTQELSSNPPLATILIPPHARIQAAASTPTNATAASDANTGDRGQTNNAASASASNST

MCF7 [28] = test: Cell cycle arrest in BrdU pulse-labelled human MCF7 cells assessed as accumulation at subG1 phase at 8 to 250 nM after 24 hrs by propidium iodide staining based flow cytometry; type: functional
[29] = biological target: Calcium/calmodulin-dependent protein kinase kinase 2 (Homo sapiens) (UniProt Q96RR4); test: Inhibition of recombinant CAMKKB (unknown origin) assessed as residual activity at 1 uM relative to control
Chain of Calcium/calmodulin-dependent protein kinase kinase 2 (Homo sapiens) (Q96RR4 2-588 limits assumed): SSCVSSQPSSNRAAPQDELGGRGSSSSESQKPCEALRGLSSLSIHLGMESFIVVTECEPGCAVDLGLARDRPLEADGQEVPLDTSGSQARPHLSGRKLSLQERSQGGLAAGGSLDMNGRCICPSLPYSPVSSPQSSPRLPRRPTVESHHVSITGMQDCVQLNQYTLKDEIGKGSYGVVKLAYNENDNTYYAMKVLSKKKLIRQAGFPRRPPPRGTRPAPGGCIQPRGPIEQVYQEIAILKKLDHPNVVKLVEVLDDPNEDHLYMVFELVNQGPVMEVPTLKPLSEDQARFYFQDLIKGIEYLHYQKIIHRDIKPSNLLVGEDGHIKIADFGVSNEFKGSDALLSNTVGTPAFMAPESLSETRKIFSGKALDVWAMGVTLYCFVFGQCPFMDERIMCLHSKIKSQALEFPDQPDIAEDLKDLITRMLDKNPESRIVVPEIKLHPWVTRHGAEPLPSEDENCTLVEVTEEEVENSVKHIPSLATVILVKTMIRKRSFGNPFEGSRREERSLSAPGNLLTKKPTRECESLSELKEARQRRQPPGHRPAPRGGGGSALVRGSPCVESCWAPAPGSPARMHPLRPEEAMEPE

[30] = biological target: Eukaryotic elongation factor 2 kinase (Homo sapiens) (UniProt O00418); test: Inhibition of recombinant EF2K (unknown origin) assessed as residual activity at 1 uM relative to control
Chain of Eukaryotic elongation factor 2 kinase (Homo sapiens) (O00418 whole entry): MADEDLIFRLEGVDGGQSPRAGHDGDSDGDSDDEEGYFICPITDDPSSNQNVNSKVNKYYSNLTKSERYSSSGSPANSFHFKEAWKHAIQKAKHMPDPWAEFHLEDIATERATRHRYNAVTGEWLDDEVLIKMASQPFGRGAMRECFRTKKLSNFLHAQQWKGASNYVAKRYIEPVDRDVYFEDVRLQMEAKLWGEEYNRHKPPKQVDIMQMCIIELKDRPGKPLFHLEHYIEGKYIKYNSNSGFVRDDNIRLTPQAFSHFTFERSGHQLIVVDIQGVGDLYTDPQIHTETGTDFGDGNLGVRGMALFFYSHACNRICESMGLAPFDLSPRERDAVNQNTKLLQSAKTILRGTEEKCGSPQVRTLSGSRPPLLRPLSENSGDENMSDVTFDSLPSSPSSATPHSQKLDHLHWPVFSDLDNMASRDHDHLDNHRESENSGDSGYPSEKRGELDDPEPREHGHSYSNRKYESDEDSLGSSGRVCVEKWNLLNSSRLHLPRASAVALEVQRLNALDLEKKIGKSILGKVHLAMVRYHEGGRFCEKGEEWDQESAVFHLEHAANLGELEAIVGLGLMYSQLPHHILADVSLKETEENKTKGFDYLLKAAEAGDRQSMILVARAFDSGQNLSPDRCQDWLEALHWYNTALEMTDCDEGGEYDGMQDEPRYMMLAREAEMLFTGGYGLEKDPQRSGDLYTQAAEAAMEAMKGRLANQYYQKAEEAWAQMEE

IC50 [1]: 2780 nM | Activity [2]: 97% | Activity [3]: 79% | Activity [4]: > 100% | Activity [5]: 90% | Activity [7]: > 100% | Activity [8]: 92% | Activity [9]: 97% | Activity [10]: 89% | Activity [12]: > 100% | Activity [14]: 60% | Activity [15]: 85% | Activity [17]: > 100% | Activity [19]: > 100% | Activity [20]: > 100% | Activity [21]: > 100% | inhibition [23]: Active | Activity [24]: 89% | Activity [25]: 95% | Activity [26]: > 100% | Activity [27]: > 100% | Activity [29]: 49% | Activity [30]: 92%
SMILES: CC(O)CNc1nc(NCc2ccc(-c3ccccn3)cc2)c2[nH]nc(C(C)C)c2n1 (stereo unspecified)
Activity (MCF7 [6]): Active | Activity (MCF7 [11]): Active | Activity (G-361): Active | Activity (HCT-116 [13]): Dose-dependent effect | Activity (HCT-116 [16]): Dose-dependent effect | Activity [18]: Active | Activity [22]: Active | Activity (MCF7 [28]): Active
